Here are results for 1 compound from ChEMBL document CHEMBL2331364, “A synthetic dolastatin 10 analogue suppresses microtubule dynamics, inhibits cell proliferation, and induces apoptotic cell death” (J Med Chem, 2013).

The source made the active and inactive calls. No cut-off for these calls is given here.

For test [1], the system named is HeLa. The experiment in a line: Induction of apoptosis in human HeLa cells assessed as caspase-3 dependent PARP cleavage at 30 nM after 24 hrs by Western blot analysis. The class given is functional, cell-based. The method, boiled down:
(§1)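 HeLa cells were treated with vehicle or 30 nM for 24 h and washed twice in PBS. Lysates were Western blotted with antibodies to JNK1, phospho-JNK, procaspase-3 and PARP.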

For test [2], the system named is HeLa. The experiment in a line: Induction of apoptosis in human HeLa cells assessed as caspase-3 activation at 30 nM after 24 hrs by Western blot analysis. Format: functional, cell-based. The method, boiled down: as §1
A general note: Immunoblotting shows a protein as a band on a membrane.

For test [3], the system named is HeLa. The experiment in a line: Induction of apoptosis in human HeLa cells assessed as apoptotic cells at 35 nM after 24 hrs by annexin V-FITC/propidium iodide staining-based FACS analysis. Format: functional. In outline: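 HeLa cells were exposed to 35 nM for 10 or 24 h, stained with annexin V and propidium iodide using a kit, and apoptotic cells were quantified by FACS. Nocodazole (700 nM) served as comparator.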
(In flow cytometry, cells or beads pass a laser one at a time.)

The subject of test [4] is HeLa. The experiment in a line: Inhibition of microtubule-kinetochore tension in human HeLa cells assessed as BubR1 accumulation at kinetochoric region at 15 to 45 nM after 24 hrs by Hoechst 33258 dye-based Hec1 staining assay. The class given is cell-based.
In test [5] the test system is MCF7. The experiment in a line: Inhibition of microtubule (unknown origin) dynamics in GFP-tubulin transfected human MCF7 cells assessed as microtubule pause time at 15 nM by confocal laser scanning microscopy (reference value: 35 +/- 8 %). The class given is cell-based. Details: scale not given: the % may be the effect or the level left. The method, boiled down:
(§2)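 EGFP-tubulin-transfected MCF-7 cells grown in EMEM with 10% FBS at 37 °C in 5% CO2, exposed to 15 nM compound (DMSO vehicle) or vehicle. Individual microtubules were followed by time-lapse confocal laser scanning microscopy and life-history traces were recorded. Kinetic parameters were derived from these traces, 20 microtubules per condition. Significance was tested by one-way ANOVA.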

Test [6] concerns MCF7. The experiment in a line: Inhibition of microtubule (unknown origin) dynamics in GFP-tubulin transfected human MCF7 cells assessed as microtubule shortening time at 15 nM by confocal laser scanning microscopy (reference value: 27 +/- 8 %). The class given is cell-based. Details: scale not given: the % may be the effect or the level left. The method, boiled down: as §2
Test [7] concerns MCF7. The experiment in a line: Inhibition of microtubule (unknown origin) dynamics in GFP-tubulin transfected human MCF7 cells assessed as increase in microtubule pause time at 15 nM by confocal laser scanning microscopy relative to control. Format: cell-based. In outline: as §2
Test [8] relates to MCF7. The experiment in a line: Inhibition of microtubule (unknown origin) dynamics in GFP-tubulin transfected human MCF7 cells assessed as decrease in microtubule shortening length at 15 nM by confocal laser scanning microscopy relative to control. Format: cell-based. The method, boiled down: (§3)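 EGFP-tubulin transfected MCF-7 cells were treated with vehicle or 15 nM, and individual microtubules were tracked by confocal laser scanning microscopy, 20 microtubules per condition. Life-history parameters were derived as previously described. Significance was tested by one-way ANOVA.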

Test [9] relates to MCF7. The experiment in a line: Inhibition of microtubule (unknown origin) dynamics in GFP-tubulin transfected human MCF7 cells assessed as microtubule shortening rate at 15 nM by confocal laser scanning microscopy (reference value: 16.4 +/- 5 um/min). Format: cell-based. The method, boiled down:
as §2

Test [10] has as its system MCF7. The experiment in a line: Inhibition of microtubule (unknown origin) dynamics in GFP-tubulin transfected human MCF7 cells assessed as decrease in microtubule growth rate at 15 nM by confocal laser scanning microscopy relative to control. The class given is cell-based. The method, boiled down: as §3
The subject of test [11] is MCF7. The experiment in a line: Induction of mitotic microtubule depolymerization in human MCF7 cells at 15 nM after 48 hrs by Hoechst 33258 dye-based fluorescence microscopy. Format: cell-based.
The subject of test [12] is HeLa. The experiment in a line: Induction of interphase microtubule depolymerization in human HeLa cells at 35 nM after 3 hrs by Hoechst 33258 dye-based fluorescence microscopy. Format: cell-based. The method, boiled down: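 HeLa cells were given a brief 3 h exposure to 35 nM. Interphase microtubules were then immunostained and examined by fluorescence microscopy.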

Test [13] relates to HeLa. The experiment in a line: Induction of mitotic microtubule depolymerization in human HeLa cells at 15 nM after 24 hrs by Hoechst 33258 dye-based fluorescence microscopy. The class given is cell-based.
Test [14] relates to HeLa. The experiment in a line: Antimitotic activity in human HeLa cells assessed as increase in phosphohistone H3 (Ser10) positive cell population at 7 nM after 24 hrs by fluorescence microscopic analysis (reference value: 3 +/- 0.3 %). Format: functional.
In test [15] the test system is HeLa. The experiment in a line: Inhibition of mitosis in human HeLa cells assessed as mitotic index ratio at 15 nM after 48 hrs by Hoechst 33258 DNA staining assay (reference value: 3). Format: functional. In outline: (§4)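 HeLa cells were treated with vehicle or 7, 15 or 30 nM compound for 24 or 48 h. DNA was stained with Hoechst 33258, and mitotic cells were counted by fluorescence microscopy to give the mitotic index, compared against vehicle-treated cells.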

For test [16], the system named is HeLa. The experiment in a line: Inhibition of mitosis in human HeLa cells assessed as mitotic index ratio at 7 nM after 48 hrs by Hoechst 33258 DNA staining assay (reference value: 3). The class given is functional. In outline: as §4
Test [17] deals with HeLa. The experiment in a line: Cell cycle arrest in human HeLa cells assessed as accumulation at G2/M phase at 45 nM after 24 hrs by propidium iodide staining-based flow cytometry (reference value: 4%). The class given is functional.
Test [18] relates to MCF7. The experiment in a line: Cytotoxicity against human MCF7 cells after 24 to 48 hrs by trypan blue assay. Format: functional, cell-based. The method, boiled down:
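Cells were seeded at 1 × 10^5 cells/mL, grown 24 h at 37 °C in 5% CO2, then given vehicle (0.1% DMSO) or 1–80 nM for a further 24 or 48 h. Attached plus floating cells were counted after trypan blue staining. Percent inhibition was plotted against concentration to give IC50. Average of three independent experiments.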

The species named for test [19] is Homo sapiens. The experiment in a line: Inhibition of microtubule (unknown origin) GTPase activity using GTP as substrate assessed as reduction of inorganic phosphate release at 10 uM incubated for 10 mins prior to substrate addition measured after 10 mins by ammonium molybdate malachite green assay relative to control. In outline: (§5)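 GTP (1 mM) was added and the mixture polymerized at 37 °C for 10 min. Reactions were stopped with perchloric acid, and released phosphate was measured by ammonium molybdate–malachite green.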

For test [20], the species on record is Homo sapiens. The experiment in a line: Inhibition of microtubule (unknown origin) GTPase activity using GTP as substrate assessed as reduction of inorganic phosphate release incubated for 10 mins prior to substrate addition measured after 10 mins by ammonium molybdate malachite green assay. The method, boiled down: as §5
For test [21], the species on record is Homo sapiens. The experiment in a line: Inhibition of microtubule (unknown origin) assembly at 5 uM after 20 mins by transmission electron microscopy. In outline: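 Goat brain tubulin (10 μM) was preincubated with 5 or 10 μM on ice for 20 min, then polymerized with 1 mM GTP at 37 °C in glutamate assembly buffer. Polymers were fixed in 0.5% glutaraldehyde, negatively stained with 2% uranyl acetate, and imaged by transmission EM.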

For test [22], the species on record is Homo sapiens. The experiment in a line: Inhibition of microtubule (unknown origin) assembly at 1 to 10 uM incubated for 15 mins prior to GTP addition measured for 30 mins by 90 degree light scattering-based fluorescence spectrophotometric method. The method, boiled down:
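MAP-rich tubulin (1 mg/mL) was preincubated with 1, 3, 5 or 10 μM in PEM buffer (25 mM Pipes pH 6.8, 3 mM MgCl2, 1 mM EGTA) for 15 min on ice. GTP (1 mM) was then added and assembly monitored by 90° light scattering at 400 nm for 30 min at 37 °C.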

A short description of test [23]: (§6) Inhibition of goat brain tubulin polymerization incubated for 20 mins prior to GTP addition measured for 30 mins by 90 degree light scattering-based fluorescence spectrophotometric method. Details: species or system Capra hircus. The method, boiled down: (§7)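 Goat brain tubulin (10 μM) was preincubated with compound (5 μM; or 1, 5, 7, 10 μM) in 1 M monosodium glutamate, 3 mM MgCl2, 1 mM EGTA, 25 mM Pipes pH 6.8 on ice for 20 min. GTP (1 mM) was then added and assembly followed by 90° light scattering at 400 nm for 30 min at 37 °C. Experiment run twice.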

The species entered for test [24] is Capra hircus. Described as §6. In outline: as §7

`CC[C@H](C)[C@@H]([C@@H](CC(=O)NC[C@H]1O[C@H](C(=O)NCCc2ccccc2)[C@@H](OC)[C@@H]1OC)OC)N(C)C(=O)[C@@H](NC(=O)[C@@H](NC)C(C)C)C(C)C`: the outcome in test [1], in test [2], in [4], in [11], in [12] and in test [13] was Active. The Activity stood at 65.3% in test [3]; 59% in test [5]; 19% in [6]; 12 um/min in [9]; 6.6% in test [14]; 17% in [17]. Moreover, the inhibition (usually the relative decrease from the control value, in per cent) in [7] is 50%; in [8] it was 44%; in test [10], 27%; in test [19], 50%; in [20], “Dose-dependent effect”; in test [24], “Dose-dependent effect”. Further, the values for the Ratio in test [15] and in [16] were 11 and 7.5, respectively. Also, the IC50 – broadly, the midpoint of a concentration-inhibition curve – was determined as 15 nM in test [18] and 6 µM in test [23]. Moreover, the inhibition result in [21] and in test [22] was “Active” in each case.
